{"source": "paper PMC8864714", "about": "(Chemical Science, 2022)", "key": {"[1]": {"system": "FADDI-AB156 (colistin-resistant, rifampin-resistant & MDR, XDR)", "assay": "MIC antibacterial assay", "assay_type": "cell-based, A. baumannii", "conditions": "for MIC, FADDI-AB156: 100% MHB, 90 min, 37 °C, twice in duplicate, mean ± SD", "outline": "(§1)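 Broth assay in 100% Mueller Hinton broth. Test compound was serially diluted from 250 to 4 μg ml−1 and mixed 1:1 by volume with a bacterial suspension of 2 × 10^6 cells per ml, then incubated 90 min at 37 °C. MIC was obtained by plotting maximal growth against concentration (Lambert and Pearson method). Run twice in duplicate; mean ± SD.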"}, "A. baumannii 19606": {"system": "A. baumannii 19606", "assay": "Minimum bactericidal concentration", "assay_type": "cell-based, Acinetobacter baumannii"}, "A. baumannii ATCC 19606": {"system": "A. baumannii ATCC 19606", "assay": "MIC antibacterial assay", "assay_type": "cell-based, Acinetobacter baumannii", "conditions": "for MIC, A. baumannii 19606: 100% MHB, 90 min, 37 °C, twice in duplicate, mean ± SD"}, "[2]": {"system": "panel of Gram-negative pathogens", "assay": "Antibacterial testing, statements in words", "assay_type": "cell-based", "conditions": "Table S2"}, "E. coli ATCC 25922": {"system": "E. coli ATCC 25922", "assay": "MIC antibacterial assay", "assay_type": "cell-based, Escherichia coli"}, "K. pneumoniae ATCC 13883": {"system": "K. pneumoniae ATCC 13883", "assay": "MIC antibacterial assay", "assay_type": "cell-based, Klebsiella pneumoniae"}, "A. baumannii culture": {"system": "A. baumannii culture", "assay": "Peptide stability in bacterial culture", "assay_type": "in vitro ADME", "conditions": "90 min incubation with A. baumannii culture"}, "FADDI-KP028 (MDR)": {"system": "FADDI-KP028 (MDR)", "assay": "MIC antibacterial assay", "assay_type": "cell-based, K. pneumoniae", "outline": "as §1"}, "[3]": {"conditions": "100% MHB, 90 min, 37 °C, twice in duplicate, mean ± SD"}}, "note": "Bridge positions count the residues as written; N and C are the ends. Square brackets hold non-standard residues; d marks the D form. I, II: the chains in the order shown. * marks the point of attachment. Ac6c = NC1(C(=O)O)CCCCC1; NHNH2 = NN*", "data": [{"compound": "Colistin", "values": [{"measurement": "MIC, FADDI-AB156", "setting": "[1]", "result": "12.6 ± 1.6 (10.9) μg ml^−1"}, {"measurement": "Bactericidal MBC, A. baumannii 19606", "setting": "A. baumannii 19606; CFU assay, twice in duplicate, mean ± SD", "result": "0.8 ± 0.02 (0.7) μg ml^−1"}, {"measurement": "MIC, A. baumannii 19606", "setting": "A. baumannii ATCC 19606", "result": "0.5 ± 0.04 (0.4) μg ml^−1"}]}, {"compound": "Fc1c(F)c(F)c(-c2c(F)c(F)c(F)c(F)c2F)c(F)c1F", "note": "[Decafluorobiphenyl]", "values": [{"measurement": "antibacterial activity of the linkers alone", "setting": "[2]", "result": "no antibacterial activity"}]}, {"compound": "I: H-[Ac6c]RPDKPRPYLPRPRPPRPVRC-NHNH2 / II: H-[Ac6c]RPDKPRPYLPRPRPPRPVRC-NHNH2 (disulfide I:21-II:21) [compound 2]", "values": [{"measurement": "MIC, E. coli 25922", "setting": "E. coli ATCC 25922; [3]", "result": "3.1 ± 0.1 (0.6) μg ml^−1"}, {"measurement": "MIC, FADDI-AB156", "setting": "[1]", "result": "59.2 ± 0.2 (11.4) μg ml^−1"}, {"measurement": "MIC, A. baumannii 19606", "setting": "A. baumannii ATCC 19606", "result": "30.8 ± 3.3 (5.9) μg ml^−1"}, {"measurement": "MIC, K. pneumoniae 13883", "setting": "K. pneumoniae ATCC 13883; [3]", "result": "5.1 ± 0.8 (1.0) μg ml^−1"}, {"measurement": "peptide stability in A. baumannii culture (RP-HPLC trace)", "setting": "A. baumannii culture", "result": "reduced"}, {"measurement": "MIC, FADDI-KP028", "setting": "FADDI-KP028 (MDR); [3]", "result": "111.3 ± 0.3 (21.5) μg ml^−1"}]}, {"compound": "CNC(C)C1CCC(N)C(OC2C(N)CC(N)C(OC3OCC(C)(O)C(NC)C3O)C2O)O1", "note": "(centres unmarked) [Gentamicin]", "values": [{"measurement": "MIC", "setting": "E. coli ATCC 25922; Escherichia coli, ATCC25922, 1.5 h, read-out: MIC, E. coli 25922", "result": "0.9 ± 0.1", "unit": "µg/mL"}, {"measurement": "MIC", "setting": "[1]; Acinetobacter baumannii, 1.5 h, read-out: MIC, FADDI-AB156", "result": "> 250", "unit": "µg/mL"}, {"measurement": "MBC", "setting": "A. baumannii 19606; Acinetobacter baumannii, 19606, read-out: Bactericidal MBC, A. baumannii 19606", "result": "4.6 ± 0.3", "unit": "µg/mL"}, {"measurement": "MIC", "setting": "A. baumannii ATCC 19606; Acinetobacter baumannii, ATCC19606, 1.5 h, read-out: MIC, A. baumannii 19606", "result": "2.7 ± 0.2", "unit": "µg/mL"}, {"measurement": "MIC", "setting": "K. pneumoniae ATCC 13883; Klebsiella pneumoniae, ATCC13883, 1.5 h, read-out: MIC, K. pneumoniae 13883", "result": "0.1 ± 0.05", "unit": "µg/mL"}, {"measurement": "MIC", "setting": "FADDI-KP028 (MDR); Klebsiella pneumoniae, 1.5 h, read-out: MIC, FADDI-KP028", "result": "> 250", "unit": "µg/mL"}]}, {"compound": "Fc1c(F)c(F)c(F)c(F)c1F", "note": "[Hexafluorobenzene]", "values": [{"measurement": "antibacterial activity of the linkers alone", "setting": "[2]", "result": "no antibacterial activity"}]}]}
